Measurements gathered from unrelated publications.
DRD2: D(2) dopamine receptor (DRD2, Homo sapiens, UniProt P14416)
Liver carboxylesterase: Liver carboxylesterase (Sus scrofa, UniProt Q29550)
ADORA3: Adenosine receptor A3 (ADORA3, Homo sapiens, UniProt P0DMS8)
MC1R: Melanocyte-stimulating hormone receptor (MC1R, Homo sapiens, UniProt Q01726)

| Structure (SMILES) | target | assay | setting | Ki [µM] |
| --- | --- | --- | --- | --- |
| COc1cccc(CCC2=NCCN2CCc2ccccc2)c1 | DRD2 | ligand displacement, radioligand | – | > 10 |
| CCCCC[C@H](O)/C=C/C1=C(CCCCCCC(=O)O)C(=O)CC1 | Liver carboxylesterase | enzyme activity, inhibitor, HPLC | pH 7.4 | 16 |
| CC(C)CC(C)N1CCCn2c1nc1c2c(=O)n(C)c(=O)n1C (stereo not shown) | ADORA3 | ligand displacement, radioligand | cell membranes | > 10 |
| CCCCC[C@H](O)/C=C/[C@H]1[C@H](O)CC(=O)[C@@H]1CCCCCCC(=O)O | Liver carboxylesterase | enzyme activity, inhibitor, HPLC | – | > 28 |
| CCCC(C)N1CCCn2c1nc1c2c(=O)n(C)c(=O)n1C (stereo not shown) | ADORA3 | ligand displacement, radioligand | cell membranes | > 10 |
| c1ccc(CCC2=NCCN2CCc2ccccc2)cc1 | DRD2 | ligand displacement, radioligand | – | > 10 |
| O=C1c2ccccc2CCN1CCCCN1CCN(c2cccc(Cl)c2Cl)CC1 | 5-hydroxytryptamine receptor 1E (HTR1E, Homo sapiens, UniProt P28566) | ligand displacement, radioligand | – | 3.45 |
| C=CN1CCCn2c1nc1c2c(=O)n(C)c(=O)n1C | ADORA3 | ligand displacement, radioligand | cell membranes | > 10 |
| CCn1c(-c2nc3cc(C(=O)N4CCC[C@@H](N)C4)cc(OC)c3n2C)cc2cccnc21 | Protein-arginine deiminase type-2 (PADI2, Homo sapiens, UniProt Q9Y2J8) | enzyme activity, inhibitor | – | 1580 |
| CC[C@H](C)[C@H](NC(=O)CN)C(=O)N[C@H](C(=O)N[C@@H](CC(N)=O)C(=O)N[C@H](C(=O)N[C@@H](CC(C)C)C(=O)N[C@@H](CCC(N)=O)C(=O)N[C@@H](CCCCN)C(=O)N[C@@H](Cc1ccc(O)cc1)C(=O)N[C@@H](Cc1ccc(O)cc1)C(=O)N[C@@H](CO)C(=O)N[C@@H](CCCNC(=N)N)C(=O)N[C@H](C(=O)N[C@@H](CCCNC(=N)N)C(=O)NCC(=O)NCC(=O)N[C@@H](CCCNC(=N)N)C(=O)N[C@@H](CO)C(=O)N[C@@H](C)C(=O)N[C@H](C(=O)N[C@@H](CC(C)C)C(=O)N[C@@H](CO)C(=O)N[C@H]1CSSC[C@@H](C(=O)N[C@@H](CCCNC(=N)N)C(=O)N[C@@H](CCCNC(=N)N)C(=O)N[C@@H](CCCCN)C(=O)N[C@@H](CCCCN)C(N)=O)NC(=O)[C@H](CO)NC(=O)[C@H](CCCCN)NC(=O)[C@H](CCCNC(=N)N)NC(=O)CNC(=O)[C@H](CCCNC(=N)N)NC(=O)[C@H]([C@@H](C)O)NC(=O)[C@H](CO)NC(=O)[C@H](CO)NC(=O)[C@H](CCCCN)NC(=O)CNC(=O)[C@H]([C@@H](C)CC)NC(=O)[C@H](CCC(N)=O)NC(=O)[C@H](CCC(=O)O)NC(=O)[C@H](CCC(=O)O)NC(=O)[C@H](CCCCN)NC(=O)[C@@H]2CCCN2C(=O)[C@H](CC(C)C)NC1=O)C(C)C)C(C)C)[C@@H](C)O)[C@@H](C)CC | MC1R | ligand displacement in cells | – | 0.198 |
| CCCCCC(C)N1CCCn2c1nc1c2c(=O)n(C)c(=O)n1C (stereo not shown) | ADORA3 | ligand displacement, radioligand | cell membranes | > 10 |
| C#CCNc1nc(Cl)nc2c1ncn2[C@H]1[C@H](O)[C@H](O)[C@]2(C(=O)NC)C[C@H]12 | ADORA3 | ligand displacement, radioligand | cell membranes | 0.0015 |
| CCCC[C@H](NC(=O)[C@H](CO)NC(=O)[C@H](Cc1ccc(O)cc1)NC(=O)[C@H](CO)NC(C)=O)C(=O)N[C@@H](CCC(=O)O)C(=O)N[C@@H](Cc1c[nH]cn1)C(=O)N[C@@H](C)C(=O)N[C@@H](CCCNC(=N)N)C(=O)N[C@@H](Cc1c[nH]c2ccccc12)C(=O)NCC(=O)N[C@@H](CCCCN)C(=O)N1CCC[C@H]1C(=O)N[C@H](C(=O)NCC(=O)N[C@@H](CCCCN)C(=O)N[C@@H](CCCCN)C(=O)N[C@@H](CCCNC(=N)N)C(N)=O)C(C)C | MC1R | ligand displacement in cells, radioligand | – | 0.0378 |
| NCCCC[C@H](NC(=O)[C@@H]1CCCN1C(=O)[C@@H]1CSSC[C@H](NC(=O)CNC(=O)CNC(=O)CN)C(=O)N[C@@H](Cc2ccc(O)cc2)C(=O)N[C@@H](Cc2ccccc2)C(=O)N[C@@H](CCC(N)=O)C(=O)N[C@@H](CC(N)=O)C(=O)N1)C(=O)NCC(N)=O | Vasopressin V2 receptor (AVPR2, Homo sapiens, UniProt P30518) | ligand displacement, radioligand | cell membranes | 6.9 |
| CNC(=O)[C@@]12C[C@@H]1[C@@H](n1cnc3c(NCc4cccc(C#CCCCCc5cn(C67CC8CC(CC(C8)C6)C7)nn5)c4)nc(Cl)nc31)[C@H](O)[C@@H]2O | ADORA3 | ligand displacement, radioligand | cell membranes | 0.0218 |
| CC/C=C\C/C=C\C/C=C\C/C=C\C/C=C\CCCC(=O)O | Liver carboxylesterase | enzyme activity, inhibitor, HPLC | pH 7.4 | 0.34 |
| CCNC(=O)[C@H]1O[C@@H](n2cnc3c(N)nc(NN=CC4CCC=CO4)nc32)[C@H](O)[C@@H]1O (stereo partly shown) | ADORA3 | ligand displacement, radioligand | – | 0.00632 |
| CC(C)N1CCCn2c1nc1c2c(=O)n(C)c(=O)n1C | ADORA3 | ligand displacement, radioligand | cell membranes | > 10 |
| COC(=O)[C@H](CSC/C=C(\C)CC/C=C(\C)CCC=C(C)C)NC(=O)c1ccc(-c2ccccc2)cc1 | Liver carboxylesterase | enzyme activity, inhibitor, HPLC | – | 190 |
